Results on two molecules are retold here after ChEMBL document CHEMBL1156045, “Discovery of novel types of inhibitors of S-adenosylmethionine synthesis by virtual screening” (J Med Chem, 2009).

The test system of assay [1] is Escherichia coli. Kind of assay: Inhibition of Escherichia coli MAT assessed as incorporation of L-[methyl-14C]methionine into S-adenosyl-methionine at 1 mM after 5 to 10 mins by scintillation counting. The essentials: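 Screen: E. coli MAT (0.25 μM) preincubated 20 min at room temperature with 1 mM compound (15% DMSO final) in Tris·Cl pH 8.0/KCl/MgCl2. 1.5 volumes of reagents added (final 0.1 mM ATP, 0.1 mM [14C]methionine, 10 mM MgCl2). Run 5 min at 25° C, stopped with 25 mM EDTA; AdoMet on P-81 filters counted.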

A short description of assay [2]: Inhibition of Escherichia coli MAT assessed as incorporation of L-[methyl-14C]methionine into S-adenosyl-methionine after 5 to 10 mins by scintillation counting. The essentials: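 Recombinant E. coli MAT (0.3 μM subunits) preincubated 20 min with inhibitor before substrates were added. Assay buffer was 50 mM Tris·Cl pH 8.0, 50 mM KCl, 10 mM MgCl2, 10 mM ATP and 0.5 mM L-[methyl-14C]methionine at 25 °C. Reactions were EDTA-quenched and AdoMet was captured on P-81 filters. Ki came from a nonlinear fit of fractional activity to the tight-binding equation.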

Assay [3] relates to Saccharomyces cerevisiae. Kind of assay: Antifungal activity against Saccharomyces cerevisiae RDY84 at 1 mM after overnight incubation by filter disk method. The class given is functional, organism-based. The essentials: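 S. cerevisiae RDY84 (pdr1Δ pdr3Δ) lawn on YDP agar; 5 mm filter disk soaked with 1 mM compound in DMSO, or DMSO control, placed on freshly spread cells. Zone of growth inhibition measured after overnight incubation at 30° C.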

In assay [4] the test system is Escherichia coli. Put plainly: Inhibition of Escherichia coli MAT assessed as incorporation of L-[methyl-14C]methionine into S-adenosyl-methionine at 200 uM after 5 to 10 mins by scintillation counting in presence of ATP treated before addition of methionine. The essentials:
(§1)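 Onset of inhibition: 0.3 μM MAT subunits (0.3 μM inhibitor) or 10 μM enzyme (200 μM inhibitor) incubated in 50 mM Tris·Cl, 50 mM KCl, 10 mM MgCl2 with 10 mM ATP or 1 mM L-methionine where present. Aliquots diluted into assay reagents at set times; [methyl-14C]AdoMet on P-81 filters counted.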

Assay [5] concerns Escherichia coli. Kind of assay: Inhibition of Escherichia coli MAT assessed as lack of recovery of detectable enzyme activity at 0.3 uM up to 20 mins measured after 24 hrs of dialysis.
Assay [6] has as its system Escherichia coli. Kind of assay: Inhibition of Escherichia coli MAT assessed as time required to achieve half maximal enzyme inhibition at 200 uM after 5 to 10 mins by scintillation counting. The essentials:
as §1

Assay [7] has as its system Methanocaldococcus jannaschii. Kind of assay: Inhibition of Methanococcus jannaschii MAT at 1 mM treated for 20 mins before addition of substrate. The essentials:
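M. jannaschii MAT (0.3 μM) preincubated 20 min with 0.1–1.0 mM compound, then assayed as for E. coli enzyme (0.1 mM ATP, 0.1 mM [14C]methionine) at 37° C. [14C]AdoMet on P-81 filters counted.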

For assay [8], the system named is Escherichia coli. Kind of assay: Antibacterial activity against Escherichia coli RP523 at 1 mM after overnight incubation by filter disk method. The class given is functional, organism-based. The essentials: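 E. coli RP523 (hyperpermeable strain): ~30 μl overnight culture spread on LB agar; 5 mm filter disks soaked with 30 μl of 1 mM compound in DMSO, or DMSO control, placed on lawn. Zone of growth inhibition measured after overnight incubation at 37° C.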

Assay [9] relates to Escherichia coli. Kind of assay: Inhibition of Escherichia coli MAT assessed as incorporation of L-[methyl-14C]methionine into S-adenosyl-methionine at 200 uM after 5 to 10 mins by scintillation counting in presence of methionine treated before addition of ATP. The essentials: as §1
For assay [10], the system named is NCI60. Put plainly: Growth inhibition of human NCI60 cells up to 100 uM. The class given is functional, cell-based. The essentials: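 Tested by NCI Developmental Therapeutics Program against the 60 tumour cell line panel in its standard protocol, concentrations up to 100 μM.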

Active and inactive are the calls of the source. No cut-off for these calls is given here.

As for `Cc1ccc(NC(=O)Nc2cccc(C(F)(F)F)c2)cc1NC(=O)Nc1cccc(C(F)(F)F)c1`, the outcome in assay [1] was inactive.
As usually defined, the Ki is the dissociation constant of the complex between target and ligand, obtained from inhibition or displacement. As for `NS(=O)(=O)c1ccc(NC(=O)Nc2ccc(Cl)cc2[N+](=O)[O-])cc1`, the Ki in assay [2] was 6.9 nM. Besides, the outcome in [3], in assay [4] and in [8] was inactive. For the same molecule, the outcome in [5], in assay [1] and in assay [9] was Active. The Activity in [6] came out at 20 min. Further, the inhibition result in assay [7] is “inactive”. Also, the “growth inhibition (GI)” value in assay [10] is “inactive”.
